ChEMBL document CHEMBL1799922, “Synthesis and antimycobacterial activity of prodrugs of indeno[2,1-c]quinoline derivatives” (Eur J Med Chem, 2011)
In brackets after ≈: the same amount, converted by molar mass.

Key:
[1] = Half life in human blood serum by LC-MS analysis; assay type: ADME, cell-free, Plasma
Method in brief: (§1)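 Enzymatic hydrolysis: 1 mg prodrug dissolved in 1 mL ethanol, then 200 µL preheated human blood serum diluted to 80% with 0.16 M phosphate buffer (pH 7.4) was added. Samples were kept at 37 °C (24 h) and centrifuged 10 min at 10,000 rpm. Remaining prodrug in the supernatant was monitored by TLC and LC-MS. t1/2 is the time to 50% hydrolysis.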

[2] = Cytotoxicity against human U937 cells assessed as cell viability at 20 ug/ml after 72 hrs by MTT assay; assay type: cell-based, U-937; settings: read-out: Activity
Method in brief: (§2)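 U937 human monocytic cells plated at 1 × 10^5 cells/mL and allowed to adhere for 1 h at 37 °C in 5% CO2. Non-adherent cells were washed off with RPMI 1640. Adherent cells were exposed to compound in triplicate, with medium alone as the live control and 3% Tween 20 as the dead control. MTT (5 mg/mL in PBS) was then added for 3 h at 37 °C. Formazan was dissolved in 0.4 M HCl/isopropanol and absorbance read at 600 nm. Results are expressed as % cell viability.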

Serum = assay: Stability of the compound in 80% human blood serum assessed as hydrolysis to 2-bromo-6-(1H-imidazol-1-yl)-7H-indeno[2,1-c]quinolin-7-one oxime at 1 mg after 24 hrs at 37 degC by LC-MS analysis; assay type: ADME, cell-free; parameters: scale not given: the % may be the effect or the level left; method in brief: as §1
[3] = Selectivity index, ratio CC50 for human U937 cells to MIC for Mycobacterium tuberculosis H37Rv ATCC 27294; assay type: functional, U-937
[4] = Octanol-water partition coefficient, log P of the compound at pH 7.4 at room temperature by UV spectrophotometric analysis; assay type: physicochemical
Method in brief: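 Shake-flask method at room temperature: 1-octanol and phosphate buffer (pH 7.4) were pre-saturated by shaking for 24 h. Compound at 10^-4 M in equal volumes of both phases was shaken vigorously for 1 h, left to stand 15 min, then centrifuged 10 min at 10,000 rpm. UV absorbance of each phase was read at 280 nm against blanks, and P was taken as the octanol/water absorbance ratio.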

[5] = Stability of the compound in 10% aqueous ammonia buffer at pH 8 assessed as hydrolysis to 2-bromo-6-(1H-imidazol-1-yl)-7H-indeno[2,1-c]quinolin-7-one oxime at 1 mg at 37 degC by LC-MS analysis; assay type: physicochemical; parameters: scale not given: the % may be the effect or the level left
Method in brief: (§3)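 Chemical hydrolysis: 1 mg prodrug dissolved in 1 mL of 10% aqueous ammonia in methanol (pH 8) and held in a thermostatted water bath at 37 °C, up to 24 h. Conversion to the parent oxime was followed by TLC and LC-MS. t1/2 is the time to 50% hydrolysis.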

[6] = Half life in 10% aqueous ammonia buffer at pH 8 assessed as hydrolysis to 2-bromo-6-(1H-imidazol-1-yl)-7H-indeno[2,1-c]quinolin-7-one oxime at 37 degC by LC-MS analysis; assay type: physicochemical; method in brief: as §3
[7] = Cytotoxicity against human U937 cells assessed as cell viability at 5 ug/ml after 72 hrs by MTT assay; assay type: cell-based, U-937; settings: read-out: Activity; method in brief: as §2
[8] = Cytotoxicity against human U937 cells assessed as cell viability at 1.25 ug/ml after 72 hrs by MTT assay; assay type: cell-based, U-937; settings: read-out: Activity; method in brief: as §2
[9] = Cytotoxicity against human U937 cells assessed as cell viability at 10 ug/ml after 72 hrs by MTT assay; assay type: cell-based, U-937; settings: read-out: Activity; method in brief: as §2
[10] = system: Mycobacterium tuberculosis; assay: Antimicrobial activity against Mycobacterium tuberculosis H37Rv ATCC 27294 after 16 to 24 hrs by microplate alamar blue assay; assay type: functional
Method in brief: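 M. tuberculosis H37Rv inoculum 2×10^5 cfu/mL (100 µL) added to twofold dilutions in Middlebrook 7H12 medium; final test range 128 µM to 0.5 µM from 12.8 mM DMSO stocks. Incubated 37 °C; day 7 Tween 80 plus Alamar Blue added, further 16-24 h at 37 °C. Fluorescence ex 530/em 590 nm; MIC = lowest concentration giving >90% fluorescence reduction versus replicate bacteria-only controls. Rifampin, isoniazid controls.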

Row | Compound | half-life [1] [h] | viability at 72 h, 20 ug/ml [2] [%] | Activity (Serum) | Selectivity Index [3] | logD [4] | Activity [5] [%] | half-life [6] [h] | viability at 72 h, 5 ug/ml [7] [%] | viability at 72 h, 1.25 ug/ml [8] [%] | viability at 72 h, 10 ug/ml [9] [%] | MIC [10] [µg/mL]
1 | CC(C)(C)OC(=O)N1CCC[C@H]1C(=O)O/N=C1\c2ccccc2-c2c1c(-n1ccnc1)nc1ccc(Br)cc21 | 24 | 78 | 95% | >102 | 1.3 | 90 | 12 | 86 | 87 | 74 | 0.39 (≈ 0.663 µM)
2 | CC(C)(C)OC(=O)NC(Cc1ccccc1)C(=O)O/N=C1\c2ccccc2-c2c1c(N1CCN(c3ccccn3)CC1)nc1ccc(Br)cc21 (stereo unspecified) | 432 | 73 | 70% | >12 | 1.2 | 98 | 72 | 87 | 87 | 71 | 3.47 (≈ 4.73 µM)
3 | CC(C)(C)OC(=O)NCC(=O)O/N=C1\c2ccccc2-c2c1c(N1CCN(c3ccccn3)CC1)nc1ccc(Br)cc21 | 24 | 49 | 95% | 22 | 0.7 | 95 | 3.6 | 82 | 87 | 63 | 1.55 (≈ 2.41 µM)
4 | CCCCCC(=O)O/N=C1\c2ccccc2-c2c1c(-n1ccnc1)nc1ccc(Br)cc21 | 240 | – | 85% | – | 2.1 | 90 | 144 | – | 81 | 100 | 1.5 (≈ 3.07 µM)
5 | CCCC(=O)O/N=C1\c2ccccc2-c2c1c(-n1ccnc1)nc1ccc(Br)cc21 | 96 | 70 | 90% | >200 | 1.5 | 95 | 36 | 88 | 85 | 69 | < 0.2
6 | CC1(OC(=O)CC(F)(F)F)c2ccccc2-c2c1c(-n1ccnc1)nc1ccc(Br)cc21 (stereo unspecified) | 480 | 26 | – | 22.4 | 1.8 | 96 | 24 | 80 | 92 | 62 | 0.5 (≈ 0.995 µM)
7 | CC(C)(C)OC(=O)NC(Cc1cccc(F)c1)C(=O)O/N=C1\c2ccccc2-c2c1c(N1CCN(c3ccccn3)CC1)nc1ccc(Br)cc21 (stereo unspecified) | 144 | 84 | 95% | >13 | 1.1 | 95 | 72 | 90 | 92 | 79 | 2.98 (≈ 3.96 µM)
8 | CC(=O)O/N=C1\c2ccccc2-c2c1c(-n1ccnc1)nc1ccc(Br)cc21 | 84 | 42 | 94% | >71 | 1.1 | 95 | 48 | 78 | 87 | 59 | < 0.2
9 | CCCCCCCCCC(=O)O/N=C1\c2ccccc2-c2c1c(-n1ccnc1)nc1ccc(Br)cc21 | 144 | – | 90% | – | 1.4 | 90 | 24 | – | 100 | 81 | 3 (≈ 5.5 µM)
10 | CCCCCCCC(=O)OC1(C)c2ccccc2-c2c1c(-n1ccnc1)nc1ccc(Br)cc21 (stereo unspecified) | – | 17 | Not Active | 2.5 | 1.8 | 90 | 264 | 72 | 87 | 52 | 3.42 (≈ 6.6 µM)
11 | CCCCC(=O)O/N=C1\c2ccccc2-c2c1c(-n1ccnc1)nc1ccc(Br)cc21 | 144 | 51 | 90% | 60 | 1.6 | 90 | 72 | 82 | 85 | 75 | 0.28 (≈ 0.589 µM)
12 | CCCCCC(=O)O/N=C1\c2ccccc2-c2c1c(N1CCN(c3ccccn3)CC1)nc1ccc(Br)cc21 | – | 87 | 5% | >13 | 2.1 | 95 | 576 | 86 | 96 | 85 | 3.16 (≈ 5.41 µM)
13 | CCCCCCCCC(=O)O/N=C1\c2ccccc2-c2c1c(-n1ccnc1)nc1ccc(Br)cc21 | 72 | 72 | 95% | >102 | 1.9 | 95 | 24 | 85 | 87 | 77 | 0.39 (≈ 0.734 µM)
14 | CC(C)(C)OC(=O)N[C@H](C(=O)O/N=C1\c2ccccc2-c2c1c(N1CCN(c3ccccn3)CC1)nc1ccc(Br)cc21)C(C)(C)C | – | 82 | 11% | >26 | 1.5 | 95 | 48 | 86 | 92 | 87 | 1.52 (≈ 2.17 µM)
15 | CC(=O)OC1(C)c2ccccc2-c2c1c(-n1ccnc1)nc1ccc(Br)cc21 (stereo unspecified) | – | 35 | Not Active | 7.5 | 2.7 | 90 | 240 | 90 | 94 | 63 | 1.88 (≈ 4.33 µM)
16 | CCCCCCC(=O)O/N=C1\c2ccccc2-c2c1c(-n1ccnc1)nc1ccc(Br)cc21 | 192 | 60 | 85% | >111 | 1.5 | 95 | 48 | 80 | 85 | 67 | 0.36 (≈ 0.715 µM)
17 | CC(=O)NCC(=O)O/N=C1\c2ccccc2-c2c1c(N1CCN(c3ccccn3)CC1)nc1ccc(Br)cc21 | 192 | – | 95% | – | 1.2 | 95 | 144 | – | 83 | 77 | 6 (≈ 10.2 µM)
18 | CCCCC(=O)OC1(C)c2ccccc2-c2c1c(-n1ccnc1)nc1ccc(Br)cc21 (stereo unspecified) | – | 4 | Not Active | 5.6 | 1.7 | 90 | 288 | 75 | 91 | 48 | 1.53 (≈ 3.21 µM)
19 | C[C@H](NC(=O)OC(C)(C)C)C(=O)O/N=C1\c2ccccc2-c2c1c(N1CCN(c3ccccn3)CC1)nc1ccc(Br)cc21 | 480 | – | 66% | – | 1.7 | 95 | 48 | – | 100 | 100 | 6 (≈ 9.12 µM)
20 | CCCCCC(=O)OC1(C)c2ccccc2-c2c1c(-n1ccnc1)nc1ccc(Br)cc21 (stereo unspecified) | – | 15 | Not Active | 6.1 | 1.4 | 90 | 288 | 77 | 85 | 54 | 1.6 (≈ 3.26 µM)
